# The campaign covered roughly 65,000 compounds. About 1,400 (2.2%) were called active.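 Rule for the calls: active = growth inhibition at or above a cutoff equal to the mean over every tested compound plus 3 SD (cut at about 60% in these data); inactive = the rest.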 The list comes from a sample in which actives are over-represented; it also holds similar structures and randomly drawn compounds.
# Test: growth inhibitors of E. coli tolC mutant, primary screen, strain BW25113 ΔtolC::kan, 384-well (AID 573)
# Conditions: OD615, stronger effect = higher value, screened at 10 µM (by protocol)
# Summary of the method: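 Doses: one dose of 10 µM final / Material: E. coli BW25113 ΔtolC::kan, tolC deletion mutant strain / Buffer or medium: LB with kanamycin 50 µg/mL / Evaluation: percent growth inhibition / Detection: optical density read at 615 nm / Incubation: 37 °C, 20 h exposure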
row,Structure (SMILES),growth inhibition
1,COc1ccc(N2CC(C)Cn3c2nc2c3c(=O)n(Cc3ccccc3F)c(=O)n2C)c(OC)c1 (stereo not drawn),13.4% (inactive)
2,COc1ccc(C2=NOC(C(=O)NCc3ccco3)C2)cc1OC (stereo not drawn),-12.4% (inactive)
3,CCOC(=O)c1cc(-c2ccc(Cl)s2)nc2c1c(C)nn2C,8.55% (inactive)
4,O=C(Nc1ccccc1N1CCN(c2ccccc2)CC1)c1cccc(F)c1,17.8% (inactive)
5,Cc1cc(C)c(C#N)c(SCc2ccc3c(c2)OCO3)n1,62.3% (active)
6,CCOC(=O)c1c(NC(=O)CSc2nnc(C)c(=O)[nH]2)sc2c1CCC2,66.5% (active)
7,COc1cccc(NC(=O)C2CCCN2C(=O)OCc2ccccc2)c1 (stereo not drawn),-9.18% (inactive)
8,COc1ccc(Nc2cc(C)nc(-n3nc(C)cc3C)n2)cc1,17.6% (inactive)
9,CCOc1ccc2nc(NCCNS(=O)(=O)c3ccccc3)c(C#N)cc2c1,-0.48% (inactive)
10,O=C(Nc1ccccc1)N(Cc1cccnc1)Cc1ccco1,-11.4% (inactive)
11,C=CCNC(=O)CCCOc1cccc(C)c1,-3.22% (inactive)
12,Cc1ccc(OCc2nc(C#N)c(N3CCCC3)o2)cc1,5.67% (inactive)
13,C=CCOc1nc2c(c(=O)n(C)c(=O)n2C)n1Cc1ccc(Cl)cc1Cl,12.2% (inactive)
14,CC(C)c1nc(N2CCOCC2)c(C#N)c2c1COC(C)(C)C2,8.03% (inactive)
15,CC(C)C(=O)N1CCN(c2nc(-c3ccccc3)c3c(c2C#N)CC(C)(C)OC3)CC1,4.78% (inactive)
16,COc1cc2ccccc2cc1C(=O)Nc1ccc(S(=O)(=O)Nc2cc(C)on2)cc1,78.6% (active)
17,c1ccc2[nH]c(NCCN3CCOCC3)nc2c1,-17.2% (inactive)
18,c1ccc(CSc2nnc(-c3ccco3)n2Cc2ccccc2)cc1,100% (active)
19,CCOc1ccccc1-n1c(SCC(=O)NCc2ccco2)nnc1-c1ccncc1,-11.1% (inactive)
20,Cc1ccccc1-c1nc(CS(=O)(=O)CC(=O)N2CCc3ccccc3C2)c(C)o1,63% (active)
21,CCOC(=O)N1CCN(C(=O)c2cn(C)c3ccc(S(=O)(=O)N4CCCC4)cc3c2=O)CC1,-22.7% (inactive)
22,O=C(NCCCNCc1ccccc1)c1ccc(/C=N/O)nc1,-12.5% (inactive)
23,CC(C)Cc1cc(C(=O)NCCc2ccccc2)no1,9.12% (inactive)
24,CCOC(=O)c1cc2cc(-c3c(C(=O)OCC)oc4cc(O)cc(O)c4c3=O)ccc2o1,87.4% (active)

row,Structure (SMILES),growth inhibition
1,CCCCN(C)C(=O)C1CCN(Cc2ccccn2)CC1,-9.54% (inactive)
2,O=C(NCCCN1CCCCCC1)C1CC(=O)N(C2CCCC2)C1 (stereo not drawn),-11.7% (inactive)
3,Cc1ccccc1OCC(=O)Nc1ccc(N2CCN(C(=O)C(C)C)CC2)c(Cl)c1,42.8% (inactive)
4,O=C(Nc1ccc(Cl)cn1)c1cnn2cccnc12,-3.45% (inactive)
5,CNC(=O)Nc1cc(C(C)(C)C)no1,-22.1% (inactive)
6,Cc1cccc2nc(CNc3ccc(F)cc3)cn12,4.83% (inactive)
7,O=C1CSC(c2cccc(F)c2)N1c1ccccc1F (stereo not drawn),9.21% (inactive)
8,CCOc1ccccc1NC(=O)CCN1CCN(S(=O)(=O)c2ccc(OC)cc2)CC1,-7.02% (inactive)
9,Cc1cc(Nc2ccccc2)n(C(=O)c2ccc(N)cc2)n1,25.2% (inactive)
10,Cc1ccc(OCC(=O)Nc2ccc(-c3nnc(-c4ccco4)o3)cc2)cc1,-19.2% (inactive)
11,Cc1cc2nc(-c3ccc(NC(=O)c4cccnc4)cc3)oc2cc1C,10.2% (inactive)
12,CCCc1nc2ccccc2c(=O)n1NC(=O)c1c(O)c2ccccc2[nH]c1=O,72.5% (active)
13,O=C1CCCC2=C1C(c1cccs1)n1nc(SCc3ccccc3)nc1N2 (stereo not drawn),87.2% (active)
14,COc1ccc2c3c(c(=O)oc2c1OCC(=O)C(C)(C)C)CCCC3,10.7% (inactive)
15,Cc1cc(=O)[nH]c(=S)[nH]1,-13.2% (inactive)
16,O=C(Nc1ccccc1N1CCCCC1)c1cccc(F)c1,100% (active)
17,c1csc(-c2nc(-c3ccncc3)no2)c1,1.08% (inactive)
18,CCCCc1nc2c(=O)[nH]c3ccccc3c2o1,-2.92% (inactive)
19,CC(C(=O)N1CCOCC1)N1c2cccc3cccc(c23)S1(=O)=O (stereo not drawn),-2.26% (inactive)
20,CCCCC(=O)N(c1ccc(OC)cc1)C1C=CS(=O)(=O)C1 (stereo not drawn),-9.87% (inactive)
21,N#CCCN(CCC#N)c1nnc(-c2ccccc2)s1,16.1% (inactive)
22,Cc1cc(NC(=O)CN2CCC(O)(c3cccc(F)c3)CC2)no1,-18.6% (inactive)
23,COC(=O)NC1(C(F)(F)F)NC(=O)N(C2CCCCC2)C1=O (stereo not drawn),-5.17% (inactive)
24,C1=C(N2CCOCC2)/C(=C/c2nc3ccccc3[nH]2)CC1,-16.7% (inactive)

row,Structure (SMILES),growth inhibition
1,CCOC(=O)C1CCN(C(=O)C2CCN(S(=O)(=O)N3CCCC3)CC2)CC1,-4.22% (inactive)
2,C[C@H](NC(=O)OC(C)(C)C)c1nnc(SCC(=O)Nc2ccc(Br)cc2)o1,15.3% (inactive)
3,Cc1cc(NS(=O)(=O)c2ccccc2)no1,-26.8% (inactive)
4,CCOC(=O)C1C(=O)NC(N2CCN(c3ccccc3)CC2)=NC1c1ccco1 (stereo not drawn),-7.5% (inactive)
5,COCCNC(=O)c1ccccc1-c1nc(-c2ccccc2Cl)no1,1.03% (inactive)
6,O=C(c1ccco1)N1CCN(C(=O)c2ccc(COc3ccc(F)cc3)o2)CC1,1.7% (inactive)
7,COc1c(F)c(F)c(-c2csc(N)n2)c(F)c1F,9.92% (inactive)
8,Clc1ccc(Cn2ncc3c(NCc4cccnc4)ncnc32)cc1,18.6% (inactive)
9,O=C(COC(=O)c1ccc(Oc2ccccc2)cc1)Nc1nnc(-c2ccccc2)o1,100% (active)
10,COc1ccc(OC)c(S(=O)(=O)N(C)CC(=O)N2CCN(c3ccccc3)CC2)c1,8.54% (inactive)
11,COc1cc(OC)cc(C(=O)Nc2ccc(-c3nc4ccccc4o3)c(O)c2)c1,19.7% (inactive)
12,Cc1oc(C)c(C(=O)NCCCC(=O)O)c1C(=O)NCCCC(=O)O,-20.2% (inactive)
13,N#Cc1nc(COc2ccc(-c3ccccc3)cc2)oc1NCc1cccnc1,88.7% (active)
14,Clc1ccccc1CSc1nnc(-c2ccco2)c(-c2ccco2)n1,9.86% (inactive)
15,CCOc1ccc(C(C)C)cc1S(=O)(=O)n1nc(C)cc1C,24.3% (inactive)
16,Cc1ccc(SCCN2C(=O)NC(C)(C)C2=O)cc1,13.1% (inactive)
17,CS(=O)(=O)N(CC(=O)N1CCN(c2cccc(Cl)c2)CC1)c1ccccc1,1.41% (inactive)
18,Cc1nonc1NC(=O)c1ccccc1Br,-1.19% (inactive)
19,c1nnc2c3c4c(sc3ncn12)CCC4,-4.55% (inactive)
20,Cc1cnc(NC(=O)CSc2nnc(-c3ccccc3)n2Cc2ccccc2)s1,1% (inactive)
21,N#Cc1nc(COc2ccc(Cl)cc2)oc1N1CCCC1,7.84% (inactive)
22,O=C(Nc1ccccc1N1CCCCC1)c1ccc2nccnc2c1,28.8% (inactive)
23,COc1ccc2c(c1)CCc1c(C(=O)N3CCCC3)noc1-2,-0.81% (inactive)
24,C=CCSc1nc2c(c(=O)[nH]1)C(C(C)C)C(C#N)=C(N)O2 (stereo not drawn),0.15% (inactive)

row,Structure (SMILES),growth inhibition
1,Cc1ccc(S(=O)(=O)N2CC(=O)Nc3ccccc32)cc1C,-6.32% (inactive)
2,CCCc1cc(=O)n2[nH]c(SCc3ccccc3)nc2n1,11.2% (inactive)
3,CC(C)COC(=O)C1C2C=CC3(CN(C(C)c4ccc(Br)cc4)C(=O)C13)O2 (stereo not drawn),-3.74% (inactive)
4,CC(C)Cn1c(N)c(C(=O)NCc2cccs2)c2nc3ccccc3nc21,79.5% (active)
5,CC(=O)N1C(=O)C2(Nc3ccccc3N2)c2ccccc21,-14% (inactive)
6,COc1ccc2c(c1)CCc1c(C(=O)N3CCc4ccccc4C3)noc1-2,77.6% (active)
7,CCOC(=O)C1CCN(c2ncnc3c2oc2ccc(Br)cc23)CC1,100% (active)
8,Cc1ccc(S(=O)(=O)N2CCC(C(=O)N[C@@H](C)C(=O)NCCc3ccccc3)CC2)cc1,-5.94% (inactive)
9,COC(=O)c1cc(C(=O)CSc2nc(C)cc(C)n2)ccc1O,68% (active)
10,C=C(C)COc1ccc(-c2n[nH]c(C)c2-c2ccccc2)c(O)c1,95.4% (active)
11,CCOC(=O)c1c(C)[nH]c(C)c1C(=O)CSc1nc(N)cc(N)n1,-1.68% (inactive)
12,N#CCCN1CCN(S(=O)(=O)c2ccc(S(=O)(=O)NC3CCCCC3)cc2)CC1,-0.61% (inactive)
13,CS(=O)(=O)N(Cc1nc2sc3c(c2c(=O)[nH]1)CCCC3)C1CCCCC1,83.8% (active)
14,Cc1cccc(NC(=O)COc2ccc(Br)cc2C)n1,8.04% (inactive)
15,CCOC(=O)C1CCN(C(=O)c2oc3ccc(S(=O)(=O)N4CCCCCC4)cc3c2C)CC1,77.3% (active)
16,CCCC(=O)N1c2ccccc2NC2=C(C(=O)CCC2)C1c1ccc(F)cc1 (stereo not drawn),55.5% (inactive)
17,O=c1c(-c2ccc3c(c2)OCCO3)c(C(F)(F)F)oc2cc(O)cc(O)c12,11.4% (inactive)
18,O=S(=O)(c1ccc(F)cc1)N1CCN(Cc2ccccc2C(F)(F)F)CC1,38.3% (inactive)
19,COc1ccc(-c2cc(C(F)(F)F)nc(SCCC(=O)NCc3ccco3)n2)cc1,-9.96% (inactive)
20,CCc1nnc(NC(=O)c2ccc(S(=O)(=O)NC3CCCCC3)cc2)s1,18.5% (inactive)
21,CC1CCCN(Cc2nc3c(c(=O)n(C)c(=O)n3C)n2CC(=O)c2ccccc2)C1 (stereo not drawn),13.4% (inactive)

# — PubChem BioAssay AID573 (SRMLSC, 2007)
